{
  "source": "ChEMBL document CHEMBL5150070",
  "about": "“Tricyclic SpiroLactams Kill Mycobacteria In Vitro and In Vivo by Inhibiting Type II NADH Dehydrogenases” (J Med Chem, 2022)",
  "key": {"[1]": {"system": "Mycobacterium tuberculosis", "test": "Antimycobacterial activity against Mycobacterium tuberculosis H37Rv assessed as reduction in bacterial cell growth by measuring resazurin reduction incubated for 6 days by fluorescence microplate based assay", "type": "functional", "settings": "time 6 day"}, "[2]": {"target": "Type II NADH:quinone oxidoreductase Ndh (Mycobacterium tuberculosis, UniProt P95160)", "sequence (P95160 whole entry)": "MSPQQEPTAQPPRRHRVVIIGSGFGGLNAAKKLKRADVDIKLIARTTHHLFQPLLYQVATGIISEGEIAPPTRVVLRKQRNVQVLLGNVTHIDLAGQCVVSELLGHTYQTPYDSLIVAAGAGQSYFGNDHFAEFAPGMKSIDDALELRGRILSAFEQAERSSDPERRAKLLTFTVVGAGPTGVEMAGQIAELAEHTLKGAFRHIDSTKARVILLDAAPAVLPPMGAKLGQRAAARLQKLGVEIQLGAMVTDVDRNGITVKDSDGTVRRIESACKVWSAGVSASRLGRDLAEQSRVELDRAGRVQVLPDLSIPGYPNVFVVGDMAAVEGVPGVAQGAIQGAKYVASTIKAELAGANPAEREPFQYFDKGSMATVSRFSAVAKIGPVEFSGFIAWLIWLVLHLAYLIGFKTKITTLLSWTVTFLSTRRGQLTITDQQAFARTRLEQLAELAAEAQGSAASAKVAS", "test": "Inhibition of Mycobacterium tuberculosis recombinant type II NADH dehydrogenase ndh expressed in Escherichia coli assessed as rate of NADH oxidation in the presence of an electron acceptor menadione", "summary_of_the_method": "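Purified N-terminal MBP-tagged Mtb Ndh (Rv1854c) expressed in E. coli, 70 nM, with 500 µM NADH in 50 mM HEPES pH 7.1 (K₂HPO₄). Compound pre-incubated 15 min at 25°C, reaction started with 100 µM menadione. NADH oxidation followed at 340 nm every 60 s. Rate taken from linear slope; IC50 is the mean ± SD of at least 3 independent experiments.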"}, "[3]": {"target": "T1, Type II NADH:quinone oxidoreductase NdhA (Mycobacterium tuberculosis, UniProt P95200)", "T1 sequence (P95200 whole entry)": "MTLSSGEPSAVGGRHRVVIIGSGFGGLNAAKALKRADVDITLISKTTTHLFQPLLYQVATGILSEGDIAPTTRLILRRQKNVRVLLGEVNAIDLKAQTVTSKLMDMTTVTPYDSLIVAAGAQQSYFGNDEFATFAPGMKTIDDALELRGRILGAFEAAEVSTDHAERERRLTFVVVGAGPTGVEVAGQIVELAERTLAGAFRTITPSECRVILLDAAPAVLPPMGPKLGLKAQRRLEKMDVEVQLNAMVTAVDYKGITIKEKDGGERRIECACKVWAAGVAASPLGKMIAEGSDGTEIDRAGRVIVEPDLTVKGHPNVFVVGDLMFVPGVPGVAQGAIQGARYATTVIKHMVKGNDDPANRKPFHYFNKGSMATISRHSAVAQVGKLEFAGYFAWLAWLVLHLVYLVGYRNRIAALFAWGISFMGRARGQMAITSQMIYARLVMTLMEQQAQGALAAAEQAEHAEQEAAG", "test": "Inhibition of Mycobacterium smegmatis MC2 155 recombinant ndhA assessed as rate of NADH oxidation in the presence of an electron acceptor menadione", "parameters": "species or system Mycolicibacterium smegmatis"}, "Mycobacterium marinum [4]": {"system": "Mycobacterium marinum", "test": "In vivo antimycobacterial efficacy in Mycobacterium marinum expressing Wasabi infected zebrafish larvae assessed as prolongation of survival treated for 4 days after 1 day post infection", "type": "functional, organism-based", "settings": "dose 0.3-1.2 µM, time 4.0 day, DDE = dose-dependent effect", "summary_of_the_method": "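Golden mutant or Tg(mpeg1:mCherry) zebrafish embryos were dechorionated and anaesthetised in 0.016% tricaine. At 30 hpf, 2–3 nL containing about 200–250 cfu of Wasabi-expressing M. marinum M (pTEC15) was injected into the caudal vein. The inoculum was confirmed by plating on 7H10. Embryos were kept in E3 at 28.5 °C, 12 per well, to follow infection and survival.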"}, "[5]": {"test": "Octanol/PBS partition coefficient, logD of compound at pH 7.4 measured after 2 hrs by shake flask method", "type": "physicochemical", "settings": "octanol/water, pH 7.4, 2 h", "summary_of_the_method": "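A 10 mM DMSO stock was diluted 50-fold into 1:1 octanol:PBS pH 7.4 and shaken gently for 2 h at room temperature. Each phase was diluted 50-fold in MeOH and quantified by LC-MS/MS. LogD = log of the octanol/PBS concentration ratio from mass signals. Run in triplicate.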"}, "Mycobacterium marinum [6]": {"system": "Mycobacterium marinum", "test": "In vivo antimycobacterial efficacy in Mycobacterium marinum expressing Wasabi infected zebrafish larvae assessed as prolongation of survival time at 4.8 uM treated for 4 days after 1 day post infection", "type": "functional", "settings": "time 4 day"}, "Mycobacterium marinum [7]": {"system": "Mycobacterium marinum", "test": "in vivo antimycobacterial efficacy in Mycobacterium marinum infected zebrafish larvae assessed as reduction in bacterial burden at 0.25 to 2 micog/ml measured after 2 to 4 days off post infection", "type": "functional, organism-based", "settings": "time 2-4 day"}, "[8]": {"system": "Mycobacterium tuberculosis", "test": "Antimycobacterial activity against Mycobacterium tuberculosis H37Rv infected in human A-THP1 macrophages assessed as viability of infected macrophages incubated for 96 hrs by fluorescence microplate assay", "type": "functional, organism-based", "summary_of_the_method": "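THP-1 cells differentiated with 50 ng/mL PMA for 72 h, infected with log-phase H37Rv (MOI 10, 2 h), and extracellular bacteria killed with 50 µg/mL amikacin for 1 h. Cells detached and seeded at 5×10⁵/mL in RPMI-10% FBS with PMA onto pre-dispensed compound, 96 h at 37°C, 5% CO₂. Macrophage viability by 0.05% resazurin fluorescence.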"}, "[9]": {"test": "Toxicity in noninfected zebrafish larvae assessed as larval development", "parameters": "species or system Danio rerio", "settings": "in vivo"}, "[10]": {"test": "Toxicity in noninfected zebrafish larvae assessed as toxic effect", "parameters": "species or system Danio rerio", "settings": "in vivo"}, "Pseudomonas aeruginosa": {"system": "Pseudomonas aeruginosa", "test": "Antibiotic activity against Pseudomonas aeruginosa POA1 assessed as reduction in bacterial cell growth by measuring resazurin reduction incubated for 6 days by fluorescence microplate based assay", "type": "functional", "settings": "POA1, 144 h, time 6 day"}, "Staphylococcus aureus": {"system": "Staphylococcus aureus", "test": "Antibiotic activity against Staphylococcus aureus SH1000 assessed as reduction in bacterial cell growth by measuring resazurin reduction incubated for 6 days by fluorescence microplate based assay", "type": "functional", "settings": "SH1000, 144 h, time 6 day", "summary_of_the_method": "(§1)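 E. coli BW25113, E. coli ΔtolC and S. aureus SH1000 were cultured and tested in cation-adjusted Mueller Hinton II broth. Viability was read by adding resazurin and measuring resorufin fluorescence at Ex 530 nm / Em 590 nm.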"}, "Mycobacterium marinum [11]": {"system": "Mycobacterium marinum", "test": "Antibiotic activity against Mycobacterium marinum M strain assessed as reduction in bacterial cell growth by measuring resazurin reduction incubated for 6 days by fluorescence microplate based assay", "type": "functional", "settings": "144 h, time 6 day"}, "Escherichia coli": {"system": "Escherichia coli", "test": "Antibiotic activity against Escherichia coli deltatolC BW25113 deltatolC assessed as reduction in bacterial cell growth by measuring resazurin reduction incubated for 6 days by fluorescence microplate based assay", "type": "functional", "settings": "144 h, time 6 day", "summary_of_the_method": "as §1"}, "[12]": {"test": "Aqueous solubility of compound in pH 7.4 […]", "type": "physicochemical", "settings": "buffer", "summary_of_the_method": "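A 10 mM DMSO stock was diluted 50-fold into PBS pH 7.4 or methanol and shaken gently for 24 h at room temperature. Samples were centrifuged, filtered (0.45 µm), diluted 50-fold in MeOH and analysed by LC-MS/MS. Solubility = (AUC PBS/AUC MeOH)×200. Run in triplicate.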"}, "[13]": {"system": "Mycobacteroides abscessus", "test": "Antibiotic activity against Mycobacterium abscessus CIP104536, Smooth variant assessed as reduction in bacterial cell growth by measuring resazurin reduction incubated for 6 days by fluorescence microplate based assay", "type": "functional", "settings": "144 h, time 6 day"}, "[14]": {"system": "Mycobacterium tuberculosis", "test": "Antibiotic activity against Mycobacterium tuberculosis H37Rv assessed as reduction in bacterial cell growth by measuring resazurin reduction incubated for 6 days by fluorescence microplate based assay", "type": "functional", "settings": "144 h, time 6 day"}, "Klebsiella pneumoniae": {"system": "Klebsiella pneumoniae", "test": "Antibiotic activity against Klebsiella pneumoniae LMG 2095 assessed as reduction in bacterial cell growth by measuring resazurin reduction incubated for 6 days by fluorescence microplate based assay", "type": "functional", "settings": "LMG 2095, 144 h, time 6 day"}, "Bacillus subtilis": {"system": "Bacillus subtilis", "test": "Antibiotic activity against Bacillus subtilis ATCC6633 assessed as reduction in bacterial cell growth by measuring resazurin reduction incubated for 6 days by fluorescence microplate based assay", "type": "functional", "settings": "ATCC6633, 144 h, time 6 day"}, "Mycobacterium avium": {"system": "Mycobacterium avium", "test": "Antibiotic activity against Mycobacterium avium TMC 724, ATCC-25291 assessed as reduction in bacterial cell growth by measuring resazurin reduction incubated for 6 days by fluorescence microplate based assay", "type": "functional", "settings": "TMC 724, ATCC-25291, 144 h, time 6 day"}, "Acinetobacter baumannii": {"system": "Acinetobacter baumannii", "test": "Antibiotic activity against Acinetobacter baumannii LMG-17978 assessed as reduction in bacterial cell growth by measuring resazurin reduction incubated for 6 days by fluorescence microplate based assay", "type": "functional", "settings": "LMG-17978, 144 h, time 6 day"}, "[15]": {"system": "Mycobacteroides abscessus", "test": "Antibiotic activity against Mycobacterium abscessus CIP104536, Rough variant assessed as reduction in bacterial cell growth by measuring resazurin reduction incubated for 6 days by fluorescence microplate based assay", "type": "functional", "settings": "144 h, time 6 day"}, "[16]": {"system": "Mycolicibacterium smegmatis", "test": "Antibiotic activity against Mycobacterium smegmatis mc2155 assessed as reduction in bacterial cell growth by measuring resazurin reduction incubated for 6 days by fluorescence microplate based assay", "type": "functional", "settings": "mc2155, 144 h, time 6 day"}},
  "note": "pIC50: −log10 of the molar value. Active and inactive are the calls of the source. No cut-off for these calls is given here.",
  "data": [
    {"smiles": "Cc1ccc(CN2CC[C@]34OC[C@H](C(C)C)N3C(=O)CC[C@@H]4C2)cc1", "values": [
      {"measurement": "MIC98", "setting": "[1]", "result": 1.7, "unit": "µM"}
    ]},
    {"smiles": "CC(C)[C@H]1CO[C@]23CCN(Cc4ccc(Cl)cc4)C[C@H]2CCC(=O)N13", "values": [
      {"measurement": "MIC98", "setting": "[1]", "result": 0.25, "unit": "µM"},
      {"measurement": "pIC50", "setting": "[2]", "result": 7.55},
      {"measurement": "pIC50", "setting": "[3]", "result": 7.02}
    ]},
    {"smiles": "CC(C)[C@H]1CO[C@]23CCN(Cc4ccc(C(F)(F)F)nc4)C[C@H]2CCC(=O)N13", "values": [
      {"measurement": "Activity", "setting": "Mycobacterium marinum [4]", "result": "Dde"},
      {"measurement": "logD", "setting": "[5]", "result": 2.7},
      {"measurement": "Time", "setting": "Mycobacterium marinum [6]", "result": 3, "unit": "days"},
      {"measurement": "MIC98", "setting": "[1]", "result": 0.59, "unit": "µM"},
      {"measurement": "pIC50", "setting": "[2]", "result": 7.49},
      {"measurement": "pIC50", "setting": "[3]", "result": 6.48},
      {"measurement": "Activity", "setting": "Mycobacterium marinum [7]", "result": "Active"},
      {"measurement": "pIC50", "setting": "[8]", "result": 5.62},
      {"measurement": "Activity", "setting": "[9]", "result": "Non-Toxic"},
      {"measurement": "Activity", "setting": "[10]", "result": "Non-Toxic"}
    ]},
    {"smiles": "O=C1CC[C@@H]2CN(Cc3ccccc3)CC[C@@]23OC[C@H](C2CC2)N13", "values": [
      {"measurement": "MIC98", "setting": "[1]", "result": 37.5, "unit": "µM"}
    ]},
    {"smiles": "COc1ccc(CN2CC[C@]34OC[C@H](C(C)C)N3C(=O)CC[C@@H]4C2)cc1", "values": [
      {"measurement": "MIC98", "setting": "[1]", "result": 4.7, "unit": "µM"},
      {"measurement": "pIC50", "setting": "[2]", "result": 6.70},
      {"measurement": "pIC50", "setting": "[3]", "result": 5.63}
    ]},
    {"smiles": "CC(C)[C@H]1CO[C@]23CCN(Cc4ccccc4)C[C@H]2CCC(=O)N13", "values": [
      {"measurement": "MIC", "setting": "Pseudomonas aeruginosa", "result": "> 100", "unit": "µM"},
      {"measurement": "MIC", "setting": "Staphylococcus aureus", "result": "> 100", "unit": "µM"},
      {"measurement": "MIC", "setting": "Mycobacterium marinum [11]", "result": 6.3, "unit": "µM"},
      {"measurement": "MIC", "setting": "Escherichia coli", "result": "> 100", "unit": "µM"},
      {"measurement": "logD", "setting": "[5]", "result": 2.7},
      {"measurement": "solubility", "setting": "[12]", "result": 178, "unit": "µM"},
      {"measurement": "MIC", "setting": "[13]", "result": "≥ 100", "unit": "µM"},
      {"measurement": "MIC", "setting": "[14]", "result": 3.2, "unit": "µM"},
      {"measurement": "MIC", "setting": "Klebsiella pneumoniae", "result": "> 100", "unit": "µM"},
      {"measurement": "MIC", "setting": "Bacillus subtilis", "result": "> 100", "unit": "µM"},
      {"measurement": "MIC", "setting": "Mycobacterium avium", "result": 13.1, "unit": "µM"},
      {"measurement": "MIC", "setting": "Acinetobacter baumannii", "result": "> 100", "unit": "µM"},
      {"measurement": "pIC50", "setting": "[3]", "result": 6.01},
      {"measurement": "MIC", "setting": "[15]", "result": "≥ 100", "unit": "µM"},
      {"measurement": "MIC", "setting": "[16]", "result": 29.2, "unit": "µM"},
      {"measurement": "pIC50", "setting": "[8]", "result": 5.09}
    ]}
  ]
}
